MBD2 inh = MBD2-methylated oligo binding inhibition | actives 0.31% (n = 370,000) | Q9UBB5 | TR-FRET, MBD2 binding to methylated oligonucleotide | inhibition, % at 4.4 µM | AID 686964; in the data active = inhibition above about 13%
TDP2 absorb = blocks human TDP2 phosphodiesterase activity | O95551 | recombinant TDP2, T5PNP hydrolysis, p-nitrophenol absorbance 415 nm | inhibition, % at 12.8 µM | actives 0.34% (n = 370,000);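 active = inhibition above the mean of all tested compounds plus 3 SD, set per campaign, cut at about 25% in these data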;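 note: 0% = DMSO with enzyme and 100% = buffer with substrate but no TDP2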
Target sequence (O95551 whole entry, looked up): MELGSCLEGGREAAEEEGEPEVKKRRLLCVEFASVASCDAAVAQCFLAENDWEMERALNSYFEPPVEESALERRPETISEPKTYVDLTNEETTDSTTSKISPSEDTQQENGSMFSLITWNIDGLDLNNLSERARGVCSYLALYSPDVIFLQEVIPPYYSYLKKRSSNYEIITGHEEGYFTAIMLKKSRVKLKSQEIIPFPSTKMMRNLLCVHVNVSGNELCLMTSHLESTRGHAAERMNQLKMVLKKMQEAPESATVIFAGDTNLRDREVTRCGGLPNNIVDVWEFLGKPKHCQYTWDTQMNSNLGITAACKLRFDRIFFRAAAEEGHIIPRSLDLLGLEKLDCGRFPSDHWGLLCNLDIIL
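Material: recombinant human TDP2; quantity: TDP2 enzyme at 120 nM final; medium: Tris-HCl pH 7.5 with MgCl2; compound: single concentration, 12.8 µM nominal, with 1% DMSO; incubation: 2 h enzyme incubation at 37 °C; signal: epi absorbance; measure: percent inhibition; benchmarks: high control without enzyme, low control DMSO plus TDP2; repeats: singlicate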
UHRF1 binding = blocks human UHRF1 binding to methylated DNA; AID 687016; UHRF1 binding to methylated oligo, TR-FRET; inhibition, % at 4.4 µM; actives 0.75% (n = 370,000); Q96T88;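 note: UHRF1 SRA domain binding a hemimethylated CpG hairpin DNA probe; 0% = median of test compound wells and 100% = reference inhibitor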
LEDGF integ inh = blocks HIV-1 LEDGF/p75-dependent DNA integration; TR-FRET IN-LEDGF/p75 DNA integration, Eu/Cy5; inhibition, % at 3.7 µM; actives 0.64% (n = 370,000);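 active = inhibition above the screen-wide mean plus 3 SD, cut at about 13% in these data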;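 note: signal is the Cy5 over europium emission ratio at 671 and 618 nm; 0% = plate median of compound wells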
UHRF1 DNA bind = inhibits human UHRF1 binding to methylated oligonucleotide, MBD2 counter-screen | shares compounds with MBD2 inh | TR-FRET | inhibition, % at 4.4 µM | actives 25% (n = 1,000) | AID 720530;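 note: UHRF1 SRA domain binding a labeled hemimethylated CpG hairpin DNA; 0% = vehicle only and 100% = reference inhibitor with vehicle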
MBD2 confirm = MBD2-DBD methyl-DNA binding inhibition, TR-FRET confirmation; shares compounds with MBD2 inh; TR-FRET MBD2-DBD binding to methylated oligonucleotide; inhibition, % at 4.4 µM; actives 26% (n = 1,000); in the data active = inhibition above about 14%
TDP2 inh conf = human TDP2 inhibition, confirmation; shares compounds with TDP2 absorb; recombinant human TDP2, absorbance read-out; inhibition, % at 12.8 µM; actives 22% (n = 1,100); AID 743263; in the data active = inhibition above about 25%;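 note: 0% = vehicle with enzyme and 100% = no enzyme buffer only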
IN multimer up = counter-screen for LEDGF/p75 integration inhibitors: HIV-1 integrase multimerization activators; TR-FRET HIV-1 integrase multimerization, biochemical; activation, % at 7.7 µM; shares compounds with LEDGF integ inh; AID 1053131; actives 17% (n = 2,000); in the data active = activation above about 8.9%
TR-FRET interf = TR-FRET optical interference, LEDGF/p75 integration counter-screen | TR-FRET optical interference counterscreen, HIV-1 IN multimerization | inhibition, % at 7.7 µM | AID 1053135 | 2,000 tested, under 10 active | shares compounds with LEDGF integ inh;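 active = inhibition above the mean over all tested compounds plus 3 SD, which no compound reached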;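 note: 0% = integrase with antibodies and DMSO and 100% = antibodies without integrase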
LEDGF integ conf = confirmation of HIV-1 LEDGF/p75-dependent integration inhibitors | inhibition, % at 3.7 µM | TR-FRET LEDGF/p75-dependent HIV-1 integration, biochemical | actives 36% (n = 2,000) | AID 1053136 | shares compounds with LEDGF integ inh; in the data active = inhibition above about 14%
* hit, by the source's call; i = inactive; · = not tested or not shown. The list is not random: actives were taken first. Their share in the collection is about 1.6%. Cut-off read from the data, not from the text of the source, unless noted: active = inhibition above about 21%; inactive = the rest.

SMILES	MBD2 inh	TDP2 absorb	UHRF1 binding	LEDGF integ inh	UHRF1 DNA bind	MBD2 confirm	IN multimer up	TR-FRET interf	LEDGF integ conf	others
O=C(O)c1ccc(-n2c(-c3cc(-c4ccco4)[nH]n3)n[nH]c2=S)cc1	27*	12	83*	53*	73*	23*	10*	-52	42*
O=C1CC(=O)N(Cc2ccco2)C(=O)N1	64*	16	93*	89*	100*	74*	18*	-90	87*
NC1=NC(=O)/C(=C\c2ccco2)S1	24*	11	68*	62*	47*	24*	30*	-106	50*
CCn1c(C)nc2cc(C(=O)N/N=C/c3ccc(O)c(O)c3O)ccc21	16*	-10	19	73*	3	2	52*	-264	70*
Cc1ccc(C)c2nc3sc(C(=O)N4CCOCC4)c(N)c3cc12	-1	6	20	0	·	·	·	·	·
CC1=CC(=O)C(C(C)C)=C/C1=N\OS(=O)(=O)c1ccccc1	1	2	0	-1	·	·	·	·	·
Oc1cccc(CN2CCOCC2)c1O	45*	5	85*	78*	6	5	11*	-40	35*
C=CCSC1=N/C(=C\C=C\c2ccco2)C(=O)S1	43*	7	75*	62*	40*	17*	9	-43	75*
Cc1cc(/C=C2\SC(=O)NC2=O)c(C)n1-c1ccc(N(C)C)cc1	17*	1	39*	42*	8	3	2	-6	-1
CC(C)(CS(=O)(=O)[O-])NC(=O)CC[N+](C)(C)CCO	54*	-2	92*	39*	95*	85*	122*	i	38*
O=C(CCCN1C(=O)/C(=C/c2ccco2)SC1=S)Nc1ccccc1C(=O)O	27*	10	82*	39*	52*	16*	9.7*	-36	27*
CCOC(=O)[C@]12CCC=C1N(CCC1=CCCCC1)C(=O)[C@H](CC(=O)N1CCC(c3ccccc3)CC1)C2	5	-4	1	-1	·	·	·	·	·
CCOC(=O)C1(C(=O)OCC)Cc2c([nH]c3ccccc23)[C@]2(N1)C(=O)N(C)c1ccc(Br)cc12	-8	-14	0	4	·	·	·	·	·
COc1ccc(Cn2cc(CN3CC=CS3(=O)=O)nn2)cc1	-5	-2	4	-3	·	·	·	·	·
O=c1cc(Br)c(O)c(Br)cc1Br	14*	12	39*	46*	14	-1	5	-24	21*
Cc1cc(=O)n(C2CCS(=O)(=O)C2)[nH]1 (configuration not stated)	14*	70*	17	22*	-2	2	-2	9	0	TDP2 inh conf=26*
COc1ccc(-c2cc(=O)n(CCC#N)[nH]2)cc1	18*	92*	16	42*	1	0	0	1	1	TDP2 inh conf=9
O=C(CCc1ccccc1)N[C@H]1[C@H](OC(=O)c2cnccn2)CCC[C@@]12C(=O)N(Cc1ccccc1)c1ccccc12	0	6	-2	5	·	·	·	·	·
CC(=O)N1CCN(C(=O)c2cccc(S(=O)(=O)N3CCN(c4ccccc4)CC3)c2)CC1	3	6	-3	6	·	·	·	·	·
O=c1c2cc(O)c(O)cc2oc2cc(O)c(C3OC(CO)C(O)C(O)C3O)c(O)c12 (configuration not stated)	43*	-3	60*	82*	45*	40*	70*	-351	86*
O=C(NCC(c1ccco1)N1CCOCC1)c1ccc(F)cc1 (configuration not stated)	-4	-2	-3	0	·	·	·	·	·
CCOC(=O)[C@@]12CCC3=C1N(CCC3)C(=O)[C@H](CC(=O)NCc1cccc3ccccc13)C2	1	4	-2	-5	·	·	·	·	·
Cc1nc(S/C(=C\c2ccc(-c3ccc(C(=O)O)c(Cl)c3)o2)C(=O)O)n[nH]1	27*	15	88*	60*	53*	10	18*	-92	32*
COCCCNC(=O)c1oc(=O)c2ccccc2c1-c1ccc(C)cc1	-1	8	-1	-3	·	·	·	·	·
O=C(COc1ccccc1Br)NCCC1=CCCCC1	5	-3	1	-4	·	·	·	·	·
SMILES	MBD2 inh	TDP2 absorb	UHRF1 binding	LEDGF integ inh	UHRF1 DNA bind	MBD2 confirm	IN multimer up	TR-FRET interf	LEDGF integ conf	others
CC(=O)Nc1sc2c(c1-c1nc3ccccc3s1)CCN(C)C2	28*	0	1	2	15	42*	·	·	·
c1coc(-c2ccc3nncn3c2)c1	39*	13	76*	57*	62*	34*	23*	-116	73*
C=C(C)C(=O)Nc1cccc(C2=NOC3(C2)C[C@@H](C(N)=O)N(C(=O)/C=C/C=C/C)C3)c1 (some centres not stated)	47*	7	79*	18*	88*	60*	41*	-205	19*
N/C(=N\OC(=O)c1ccc([N+](=O)[O-])cc1Cl)c1ccccn1	4	-16	7	8	·	·	·	·	·
Cc1cc(C)c(-c2csc(NC(=O)C3=COCCO3)n2)c(C)c1	4	1	2	-3	·	·	·	·	·
CN(CCC#N)C(=O)COC(=O)c1c2c(nc3ccccc13)/C(=C\c1ccco1)CC2	20*	1	41*	50*	35*	29*	21*	-104	70*
COP(=O)(O)C[C@@H]1CCc2cc(C)cc([C@H](CC(C)C)NC(=O)OCc3ccccc3)c2O1	6	-9	5	-5	·	·	·	·	·
O=C(CCc1ccccc1)N[C@H]1[C@@H](OC(=O)c2cnccn2)CCC[C@@]12C(=O)N(Cc1ccccc1)c1ccccc12	-8	-3	0	5	·	·	·	·	·
O=C(C(=O)N1CCC(CNS(=O)(=O)c2cc(C(F)(F)F)cc(C(F)(F)F)c2)CC1)c1cc2ccccc2o1	-3	1	8	-5	·	·	·	·	·
O=S(=O)(Nc1nc(-c2ccco2)c(-c2ccco2)s1)c1ccc(F)cc1F	23*	4	59*	35*	11	4	1	-5	10
